This note sets out measurements from ChEMBL document CHEMBL3286113, “New potent antibacterial oxazolidinone (MRX-I) with an improved class safety profile” (J Med Chem, 2014).

Molecules are shown by their SMILES. Converted amounts (≈) assume the structure as drawn. Where only a bound is given, the exact number is not on record here.

Assay [1] deals with Staphylococcus aureus. As to the kind of experiment: Antibacterial activity against methicillin-resistant Staphylococcus aureus SAU1009. The format is functional. The gist of the method: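 MIC against MRSA strain SAU1009.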
The target of assay [2] is T1, Amine oxidase [flavin-containing] A (Homo sapiens, UniProt P21397).
T1 sequence (P21397 whole entry): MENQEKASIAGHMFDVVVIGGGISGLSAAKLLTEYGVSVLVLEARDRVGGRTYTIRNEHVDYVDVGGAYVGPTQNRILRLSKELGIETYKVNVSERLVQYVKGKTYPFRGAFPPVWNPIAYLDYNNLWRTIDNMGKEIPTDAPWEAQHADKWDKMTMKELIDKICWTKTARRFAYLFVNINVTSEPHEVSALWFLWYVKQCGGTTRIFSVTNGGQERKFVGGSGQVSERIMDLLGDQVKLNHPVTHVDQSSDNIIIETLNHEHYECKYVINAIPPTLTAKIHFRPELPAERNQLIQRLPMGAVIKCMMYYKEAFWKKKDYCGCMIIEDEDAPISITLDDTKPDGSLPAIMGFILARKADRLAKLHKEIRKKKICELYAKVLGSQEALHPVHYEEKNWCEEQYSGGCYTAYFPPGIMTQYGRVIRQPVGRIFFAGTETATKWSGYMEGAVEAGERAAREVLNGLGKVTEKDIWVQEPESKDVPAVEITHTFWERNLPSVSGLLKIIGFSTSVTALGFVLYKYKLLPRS
As to the kind of experiment: Inhibition of human recombinant MAO-A expressed in yeast after 1 hr by luciferin-based luminescence assay.

The test system of assay [3] is Staphylococcus aureus. The experiment in a line: Antibacterial activity against Staphylococcus aureus in po dosed mouse septicemia model. Format: functional.
The subject of the next assay is Enterococcus faecalis. The experiment in a line: Bacteriostatic activity against vancomycin-sensitive Enterococcus faecalis. Format: functional.
The subject of assay [4] is Enterococcus faecium. The experiment in a line: Bacteriostatic activity against vancomycin-sensitive Enterococcus faecium. Format: functional.
The test system of a further assay is Enterococcus. The experiment in a line: Bacteriostatic activity against vancomycin-sensitive Enterococcus. The format is functional.
The subject of assay [5] is Enterococcus faecium. As to the kind of experiment: Bacteriostatic activity against vancomycin-resistant Enterococcus faecium. The format is functional.
Assay [6] has as its system Staphylococcus aureus. The experiment in a line: Antibacterial activity against Staphylococcus aureus. The format is functional.
For assay [7], the system named is Staphylococcus aureus. The experiment in a line: Antibacterial activity against Staphylococcus aureus by agar dilution method. Format: functional. Summed up: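 MIC determined by agar dilution across S. aureus/MRSA isolates; MIC90 is the concentration inhibiting 90% of strains tested.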
The nature of assay [8]: Myelosuppression activity against human CD34-positive blood stem/progenitor cells assessed as growth inhibition after 9 to 10 days by CellTiter-Glo luminescent assay.
Assay [9] has as its system Staphylococcus aureus. As to the kind of experiment: Antibacterial activity against methicillin-resistant Staphylococcus aureus. The format is functional.
The subject of assay [10] is Staphylococcus aureus. The experiment in a line: Antibacterial activity against Staphylococcus aureus UC9213. The format is functional.

Take `O=C1O[C@@H](CO)CN1c1ccc(-c2ccc(N3CCOC3=O)nc2)c(F)c1`: in the assay with Staphylococcus aureus [1], the MIC was determined as 0.125 µg/mL (≈ 0.335 µM).
`O=C1C=CN(c2c(F)cc(N3C[C@H](Cn4ccnn4)OC3=O)c(F)c2F)CC1` had a minimum inhibitory concentration (MIC) in the assay on Staphylococcus aureus [1] of 1 µg/mL (≈ 2.54 µM). Moreover, the IC50 in [2] is above 254 µM. This compound came in with a median effective dose (ED50) in the assay with Staphylococcus aureus [3] of 10 mg/kg.
The like results for `CC(=O)NC[C@H]1CN(c2ccc(N3C=CC(=O)CC3)c(F)c2F)C(=O)O1` were, in that order, 1 µg/mL (≈ 2.74 µM), above 274 µM and 15.9 mg/kg.
`CC(=O)NC[C@H]1CN(c2cc(F)c(N3C=CC(=O)CC3)c(F)c2F)C(=O)O1` had an MIC against Staphylococcus aureus [1] of 2 µg/mL (≈ 5.22 µM). For the same compound, the ED50 in the assay with Staphylococcus aureus [3] was above 20 mg/kg.
For the compound `CN[C@H](CC(C)C)C(=O)N[C@H]1C(=O)N[C@@H](CC(N)=O)C(=O)N[C@H]2C(=O)N[C@H]3C(=O)N[C@H](C(=O)N[C@H](C(=O)O)c4cc(O)cc(O)c4-c4cc3ccc4O)[C@H](O)c3ccc(c(Cl)c3)Oc3cc2cc(c3O[C@@H]2O[C@H](CO)[C@@H](O)[C@H](O)[C@H]2O[C@H]2C[C@](C)(N)[C@H](O)[C@H](C)O2)Oc2ccc(cc2Cl)[C@H]1O` [VANCOMYCIN], the MIC50 against Enterococcus faecalis was 0.5 µg/mL (≈ 0.345 µM); against Enterococcus faecium [4], 0.5 µg/mL (≈ 0.345 µM); against Enterococcus it was 0.5 µg/mL (≈ 0.345 µM); against Enterococcus faecium [5] it was above 128 µg/mL. Further, the MIC90 with Enterococcus faecalis was 1 µg/mL (≈ 0.69 µM); with Enterococcus faecium [4], 0.5 µg/mL (≈ 0.345 µM); against Enterococcus it was 2 µg/mL (≈ 1.38 µM); in the assay with Enterococcus faecium [5], above 128 µg/mL.
In turn, `Cn1nnc(-c2ccc(-c3ccc(N4C[C@H](CO)OC4=O)c(F)c3F)cn2)n1` came in with an MIC with Staphylococcus aureus [1] of 1 µg/mL (≈ 2.58 µM).
In the case of `CC(=O)NC[C@H]1CN(c2ccc(C(C)=O)cc2)C(=O)O1` [DUP-721], 0.5 µg/mL (≈ 1.81 µM) was the least that counted as inhibitory in the assay with Staphylococcus aureus [6] (MIC).
Same read-out and setting: the figure for `CC(=O)NC[C@H]1CN(c2ccc(C(C)=O)cc2F)C(=O)O1` is 32 µg/mL (≈ 109 µM).
In the assay on Staphylococcus aureus [7], `CC(=O)NC[C@H]1CN(c2cc(F)c(N3CCOCC3)c(F)c2F)C(=O)O1` registered an MIC90 of 4 µg/mL (≈ 10.7 µM).
As to `Cn1nnc(-c2ccc(-c3ccc(N4C[C@H](COP(=O)(O)O)OC4=O)cc3F)cn2)n1` [TEDIZOLID PHOSPHATE], the half-inhibitory concentration (IC50) in assay [2] was 4 µM; in [8] it was 0.2 µg/mL. In addition, the MIC90 in the assay with Staphylococcus aureus [9] is 0.5 µg/mL.
In the assay with Staphylococcus aureus [1], `Cn1nnc(-c2ccc(-c3ccc(N4C[C@H](CO)OC4=O)cc3F)cn2)n1` [TEDIZOLID] registered an MIC of 0.25 µg/mL (≈ 0.675 µM).
The same measure, in the same setting: the figure for `N#Cc1ccc(-c2ccc(N3C[C@H](CO)OC3=O)c(F)c2F)cn1` is 1 µg/mL (≈ 3.02 µM).
`CC(=O)NC[C@H]1CN(c2ccc(N3C=CC(=O)CC3)c(F)c2)C(=O)O1`: in [2], the IC50 was 10.9 µM. The compound also came in with a 50% effective dose (ED50) in the assay on Staphylococcus aureus [3] of 10 mg/kg. This compound gave a minimal inhibitory concentration (MIC) with Staphylococcus aureus [10] of 0.5 µg/mL (≈ 1.44 µM).
For the compound `O=C1OCCN1c1ccc(-c2ccc(N3C[C@H](CO)OC3=O)c(F)c2F)cn1`, the minimum inhibitory concentration (MIC) against Staphylococcus aureus [1] turned out to be 0.5 µg/mL (≈ 1.28 µM).
In the assay with Staphylococcus aureus [1], `O=C1C=CN(c2ccc(N3C[C@H](COc4ccon4)OC3=O)c(F)c2F)CC1` showed an MIC of 4 µg/mL (≈ 10.2 µM). This compound came in with a median effective dose (ED50) in the assay on Staphylococcus aureus [3] above 20 mg/kg.
As to `N#Cc1ccc(-c2ccc(N3C[C@H](CO)OC3=O)cc2F)cn1`, the MIC in the assay with Staphylococcus aureus [1] stood at 0.25 µg/mL (≈ 0.798 µM).
For `COC(=O)NC[C@H]1CN(c2cc(F)c(N3C=CC(=O)CC3)c(F)c2F)C(=O)O1`, the MIC with Staphylococcus aureus [1] amounted to 2 µg/mL (≈ 5.01 µM). Moreover, the concentration for half-maximal inhibition (IC50) in assay [2] was 61.1 µM. The ED50 in the assay with Staphylococcus aureus [3] was found to be 6.3 mg/kg.
